ChEMBL document CHEMBL2380229, “Design, synthesis, cytotoxic evaluation and tubulin inhibitory activity of 4-aryl-5-(3,4,5-trimethoxyphenyl)-2-alkylthio-1H-imidazole derivatives” (Bioorg Med Chem, 2013)
The source made the active and inactive calls. The calls are words filed in the database; no cut-off is given here.

What was measured:
HT-29 = test: Cytotoxicity against human HT-29 cells assessed as growth inhibition after 48 hrs by MTT assay; type: functional, cell-based; conditions: HT-29, 48 h
Procedure, shortened: (§1)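 MTT assay. Cells seeded at 8000–10,000 viable cells per well and allowed 24 h before a 48 h compound exposure. MTT (5 mg/mL solution) added for a further 4 h, then formazan dissolved in DMSO. Absorbance read at 550 nm against a 690 nm reference. Two independent experiments in triplicate. IC50 by nonlinear regression, mean ± SD.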

NIH3T3 [1] = test: Cytotoxicity against mouse NIH/3T3 cells assessed as growth inhibition after 48 hrs by MTT assay; type: functional, cell-based; conditions: NIH3T3, 48 h; procedure, shortened: as §1
MCF7 = test: Cytotoxicity against human MCF7 cells assessed as growth inhibition after 48 hrs by MTT assay; type: functional, cell-based; conditions: MCF7, 48 h; procedure, shortened: as §1
AGS = test: Cytotoxicity against human AGS cells assessed as growth inhibition after 48 hrs by MTT assay; type: functional, cell-based; procedure, shortened: as §1
Ovis aries [2] = species: Ovis aries; test: Inhibition of sheep brain microtubule polymerization at 5 uM after 15 mins by UV-vis spectrophotometric analysis
Procedure, shortened: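 Purified tubulin (12 µM) in PEM buffer (100 mM PIPES pH 6.9, 1 mM MgSO4, 1 mM EGTA) preincubated 15 min with compound (5 µM final), then cooled to 0 °C. GTP added to 1 mM final. Assembly started by warming from 0 to 37 °C and followed by absorbance at 350 nm. Positive control at 2 µM final.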

Ovis aries [3] = species: Ovis aries; test: Inhibition of sheep brain microtubule polymerization at 2 uM after 15 mins by UV-vis spectrophotometric analysis
Procedure, shortened: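 Purified microtubule protein preincubated 15 min with compound in PEM buffer (100 mM PIPES pH 6.9, 1 mM MgSO₄, 1 mM EGTA), then cooled to 0 °C. GTP added (1 mM final), and assembly started by warming from 0 to 37 °C. Polymerization followed as absorbance change at 350 nm.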

NIH3T3 [4] = test: Cell cycle arrest in mouse NIH/3T3 cells assessed as accumulation at S phase at 0.10 uM after 24 hrs by propidium iodide staining-based FACS flow cytometric analysis (reference value: 24.39%); type: functional
NIH3T3 [5] = test: Cell cycle arrest in mouse NIH/3T3 cells assessed as accumulation at G0/G1 phase at 0.10 uM after 24 hrs by propidium iodide staining-based FACS flow cytometric analysis (reference value: 39.91%); type: functional
NIH3T3 [6] = test: Cell cycle arrest in mouse NIH/3T3 cells assessed as accumulation at G2/M phase at 0.10 uM after 24 hrs by propidium iodide staining-based FACS flow cytometric analysis (reference value: 35.70%); type: functional

| Structure (SMILES) | IC50 (HT-29) | IC50 (NIH3T3 [1]) | IC50 (MCF7) | IC50 (AGS) | microtubule polymerization inhibition (active/inactive call) (Ovis aries [2]) | inhibition (Ovis aries [3]) | Activity (NIH3T3 [4]) | Activity (NIH3T3 [5]) | Activity (NIH3T3 [6]) |
| --- | --- | --- | --- | --- | --- | --- | --- | --- | --- |
| COc1cc(-c2nc(SC)[nH]c2-c2cc(OC)c(OC)c(OC)c2)cc(OC)c1OC | > 50 µM | > 50 µM |  |  |  |  |  |  |  |
| CCSc1nc(-c2cc(OC)c(OC)c(OC)c2)c(-c2cc(OC)c(OC)c(OC)c2)[nH]1 | > 50 µM | > 50 µM |  |  |  |  |  |  |  |
| COc1cc(-c2nc(SC)[nH]c2-c2cccc(OC)c2OC)cc(OC)c1OC | 27.5 µM | 30.2 µM | 18.1 µM | 35.3 µM |  |  |  |  |  |
| CCSc1nc(-c2cc(OC)c(OC)c(OC)c2)c(-c2cccc(OC)c2OC)[nH]1 | 36.7 µM | 27.2 µM | 22.9 µM | 39 µM |  |  |  |  |  |
| COc1ccc(-c2[nH]c(SC)nc2-c2cc(OC)c(OC)c(OC)c2)cc1OC | 4.82 µM | 6.01 µM | 4.04 µM | 10.6 µM | Active |  |  |  |  |
| COc1ccccc1-c1[nH]c(SC)nc1-c1cc(OC)c(OC)c(OC)c1 | 21.7 µM | 38.7 µM | 12.2 µM | 48.4 µM |  |  |  |  |  |
| CCSc1nc(-c2cc(OC)c(OC)c(OC)c2)c(-c2ccc(OC)cc2OC)[nH]1 | 6.56 µM | 7.25 µM | 3.55 µM | 18.6 µM |  |  |  |  |  |
| COc1ccc(/C=C\c2cc(OC)c(OC)c(OC)c2)cc1O [COMBRETASTATIN A4] | 0.18 µM | 0.02 µM | 0.4 µM | 0.04 µM |  | Active |  |  |  |
| CCSc1nc(-c2cc(OC)c(OC)c(OC)c2)c(-c2ccccc2OC)[nH]1 | 18.6 µM | 36.2 µM | 11 µM | 40.7 µM |  |  |  |  |  |
| CCSc1nc(-c2ccc(OC)c(OC)c2)c(-c2ccc(OC)c(OC)c2)[nH]1 | 21.2 µM | 27.6 µM | 15.1 µM | 33.6 µM |  |  |  |  |  |
| COc1ccc(-c2[nH]c(SC)nc2-c2cc(OC)c(OC)c(OC)c2)c(OC)c1 | 18.6 µM | 11.9 µM | 4.15 µM | 23.2 µM |  |  |  |  |  |
| CCSc1nc(-c2cc(OC)c(OC)c(OC)c2)c(-c2ccc(OC)c(OC)c2)[nH]1 | 21 µM | 14.1 µM | 13.2 µM | 37.2 µM | Active |  |  |  |  |
| COc1ccc(-c2nc(SC)[nH]c2-c2ccc(OC)c(OC)c2)cc1OC | 24.1 µM | 35.8 µM | 17.2 µM | 34.8 µM |  |  |  |  |  |
| CCSc1nc(-c2cc(OC)c(OC)c(OC)c2)c(-c2ccc(OC)cc2)[nH]1 | 0.36 µM | 0.26 µM | 0.75 µM | 0.07 µM | Active |  |  |  |  |
| COc1ccc(-c2[nH]c(SC)nc2-c2cc(OC)c(OC)c(OC)c2)cc1 | 0.25 µM | 0.06 µM | 0.52 µM | 0.06 µM | Active |  | 7.07% | 1.01% | 91.93% |
